Screening data: PubChem BioAssay, SRMLSC
Yeast life ext = compounds extending yeast replicative lifespan, primary screen, S. cerevisiae, OD615 | S. cerevisiae growth with nicotinamide; deaD strain in restrictive glucose medium | inhibition of the nicotinamide effect, % at 10 µM | actives 0.68% (n = 130,000);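 active means inhibition above a set limit, placed 3 SD over the median of all compounds, cut at about 26% in these data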
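assay system = DeaD-strain S. cerevisiae | buffer or medium = restrictive glucose medium | reagent = 1.5 mM nicotinamide | compound = 10 µM single point, 0.25% DMSO | incubation = 48 h compound exposure at 30 °C, humidified | signal = OD615 measurement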
Yeast growth inh = growth inhibitors of yeast BB579 in restrictive medium, primary screen, yeast lifespan-shortening project, S. cerevisiae | actives 0.51% (n = 140,000) | AID 804, 2007 | OD615, 48 h | inhibition, % at 10 µM;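 active means inhibition above a set limit, 3 SD over the mean compound inhibition, cut at about 44% in these data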
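System: DeaD yeast strain BB579; buffer or medium: CSMM-D dextrose restrictive medium; technique: OD at 615 nm; schedule: 4 h cell preincubation, 48 h compound exposure, 30 °C humidified; doses: single 10 µM dose; controls: amphotericin B 10 µg/mL, positive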
RAM inhibit = inhibitors of the yeast RAM network, primary screen, dse1pr::URA3 reporter, 5-FOA selection. S. cerevisiae dse1pr::URA3 reporter, 5-FOA growth OD615, 2 d; analog-sensitive cbk1-as2 kinase mutant strain. inhibition, % at 50 µM. actives 1.8% (n = 190,000);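 active means inhibition above a set limit, 3 SD over mean compound inhibition, cut at about 8.4% in these data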;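 further: inhibition rescues growth on 5-FOA so higher OD means more RAM inhibition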
WT yeast gro inh = growth inhibition of WT strain, primary screen, mitochondrial fusion inhibitor project, WT and mutant strains, chemical genetic. actives 2.1% (n = 190,000). mitochondrial fusion phenotypic screen. inhibition, % at 10 µM. AID 1362, 2008; in the data active means inhibition above about 58%; tested in S. cerevisiae
A number is an active result. A selection: hits, their analogues and other compounds. The true share with any hit is near 4.3%.

For CCOC(=O)C1=C(CC)Nc2ccccc2N/C1=N\S(=O)(=O)c1ccc2ccccc2c1 the results were RAM inhibit inactive and WT yeast gro inh 72.
`O=C1CC(c2ccc(F)cc2)CC(O)=C1C=NCCN1CCN(C(=O)Nc2ccccc2)CC1` (centres undefined) gave Yeast life ext 90, Yeast growth inh inactive, RAM inhibit inactive and WT yeast gro inh inactive.
For COc1cc(CCN2C(=O)c3cccc4cccc(c34)C2=O)c(S(=O)(=O)N2CCC(C)CC2)cc1OC the results were Yeast life ext inactive, Yeast growth inh inactive, RAM inhibit inactive and WT yeast gro inh inactive.
O=C(CNC1CCCCCC1)Nc1ccccc1N1CCOCC1 was read as RAM inhibit inactive and WT yeast gro inh inactive.
Screening c1ccc2c(c1)ncn2CCCCOc1ccc2c(c1)CCC2 returned Yeast life ext inactive, Yeast growth inh inactive, RAM inhibit inactive and WT yeast gro inh 69.
Screening N#Cc1c(NC(=O)CSc2ncn[nH]2)sc2c1CCCC2 returned Yeast life ext inactive, Yeast growth inh inactive, RAM inhibit inactive and WT yeast gro inh inactive.
`CCOC(=O)c1cc2c(ccn2C)n1Cc1ccc(C#N)cc1` gave RAM inhibit 10.4 and WT yeast gro inh inactive.
For COCCN(C(=O)Cc1cccs1)C(C(=O)NCc1ccc(OC)cc1)c1ccccc1 (centres undefined) the results were Yeast life ext inactive, Yeast growth inh inactive, RAM inhibit inactive and WT yeast gro inh 99.
For COc1ccc(C(=O)Nc2nc(-c3cccs3)cs2)cc1 the results were Yeast life ext inactive, Yeast growth inh inactive, RAM inhibit inactive and WT yeast gro inh inactive.
`O=C(Nc1ccc(O)cc1)C1CCCO1` (centres undefined) gave Yeast life ext 53, Yeast growth inh inactive, RAM inhibit inactive and WT yeast gro inh inactive.
Screening Cc1c(CCOC(=O)c2cccc([N+](=O)[O-])c2)sc[n+]1CC(=O)c1ccccc1 returned RAM inhibit inactive and WT yeast gro inh inactive.
O=C(NNc1ncccc1Cl)c1c(Cl)cccc1Cl was read as RAM inhibit inactive and WT yeast gro inh inactive.
For S=C(NNc1cccc(Cl)c1)NC1CCCCC1 the results were RAM inhibit inactive and WT yeast gro inh 61.
For COc1ccc2nc(NC(=O)c3cccc(OCc4c(C)noc4C)c3)sc2c1 the results were Yeast life ext inactive, Yeast growth inh inactive, RAM inhibit inactive and WT yeast gro inh 73.5.
For CSCCC1COC(c2cccs2)=N1 (centres undefined) the results were RAM inhibit inactive and WT yeast gro inh inactive.
Screening Cc1cc(NC(=O)CSc2ccc3nnc(CCNS(=O)(=O)c4ccccc4)n3n2)no1 returned RAM inhibit inactive and WT yeast gro inh inactive.
`Cc1c(NC(=O)C(=O)/C=C(\O)c2ccc(Cl)cc2)c(=O)n(-c2ccccc2)n1C` gave Yeast life ext 79, Yeast growth inh inactive, RAM inhibit inactive and WT yeast gro inh inactive.
`O=C(NNC(=O)C1CCN(Cc2ccc(F)cc2Cl)CC1)Nc1ccc([N+](=O)[O-])cc1` gave RAM inhibit inactive and WT yeast gro inh inactive.
Screening Cc1ccc(CNc2nc3ccccc3s2)s1 returned Yeast life ext 32.4, Yeast growth inh inactive, RAM inhibit inactive and WT yeast gro inh inactive.
`Cc1cccc2sc(N(CCCN(C)C)C(=O)COc3ccc(Cl)cc3)nc12` gave RAM inhibit inactive and WT yeast gro inh 90.
`CCN(CC)C(=O)COc1ccc(C=O)cc1OC` gave Yeast life ext inactive, Yeast growth inh inactive, RAM inhibit inactive and WT yeast gro inh inactive.
CC(NC(=O)CCN1C(=O)c2ccccc2C1=O)c1ccc2c(c1)CCCC2 (centres undefined) was read as Yeast life ext inactive, Yeast growth inh inactive, RAM inhibit inactive and WT yeast gro inh inactive.
Screening COc1ccc(CNC(=O)C2CCCN2S(=O)(=O)c2ccc(F)cc2)cc1 (centres undefined) returned RAM inhibit inactive and WT yeast gro inh inactive.
For O=[N+]([O-])c1cccc(-c2cc3cccc[n+]3cc2-c2cccc([N+](=O)[O-])c2)c1 the results were Yeast life ext inactive, Yeast growth inh inactive, RAM inhibit inactive and WT yeast gro inh inactive.
Screening CC1(C)CC(=O)C(C(c2cccc([N+](=O)[O-])c2)C2C(=O)CC(C)(C)CC2=O)C(=O)C1 returned Yeast life ext 27, Yeast growth inh inactive, RAM inhibit inactive and WT yeast gro inh inactive.
